# Measurements reported in ChEMBL document CHEMBL4024792, “(N-Hydroxycarbonylbenylamino)quinolines as Selective Histone Deacetylase 6 Inhibitors Suppress Growth of Multiple Myeloma in Vitro and in Vivo” (J Med Chem, 2018).
# Experiments:
# [1] = biological target: Histone deacetylase 3/Nuclear receptor corepressor 2 (HDAC3/NCoR2) (Homo sapiens, UniProt O15379); assay: Inhibition of full length recombinant human C-terminal His-tagged HDAC3/N-terminal GST-tagged NCOR2 (395 to 489 residues) expressed in insect cells using RHK-K(Ac)-AMC as substrate after 60 mins by fluorescence assay
# [2] = biological target: T1, NAD-dependent protein deacetylase sirtuin-1 (Homo sapiens, UniProt Q96EB6); assay: Inhibition of recombinant human N-terminal His-tagged SIRT1 (1 to 747 end residues) expressed in Escherichia coli using Ac-RHK-K(Ac)-AMC as substrate after 30 mins in presence of NAD+ by fluorescence assay
# T1 sequence (Q96EB6 whole entry): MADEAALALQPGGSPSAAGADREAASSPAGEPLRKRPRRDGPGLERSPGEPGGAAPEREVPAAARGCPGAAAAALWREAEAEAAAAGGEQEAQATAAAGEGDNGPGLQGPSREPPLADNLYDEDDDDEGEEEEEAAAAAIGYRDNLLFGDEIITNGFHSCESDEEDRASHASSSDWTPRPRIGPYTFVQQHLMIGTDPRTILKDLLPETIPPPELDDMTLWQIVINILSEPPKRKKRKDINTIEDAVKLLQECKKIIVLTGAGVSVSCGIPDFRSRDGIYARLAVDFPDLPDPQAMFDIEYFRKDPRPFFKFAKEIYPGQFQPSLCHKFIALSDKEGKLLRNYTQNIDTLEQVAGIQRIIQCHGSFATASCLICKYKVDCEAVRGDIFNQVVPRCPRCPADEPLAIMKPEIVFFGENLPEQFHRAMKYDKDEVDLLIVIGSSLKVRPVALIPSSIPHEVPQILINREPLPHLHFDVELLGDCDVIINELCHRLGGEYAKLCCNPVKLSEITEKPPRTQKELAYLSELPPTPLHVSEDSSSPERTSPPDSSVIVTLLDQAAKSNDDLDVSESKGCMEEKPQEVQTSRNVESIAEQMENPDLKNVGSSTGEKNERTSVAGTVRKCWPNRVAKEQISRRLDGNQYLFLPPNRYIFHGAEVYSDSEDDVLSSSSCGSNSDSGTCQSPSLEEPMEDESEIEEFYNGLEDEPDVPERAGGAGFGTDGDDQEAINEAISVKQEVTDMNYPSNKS
# [3] = biological target: T2, Protein deacetylase HDAC6 (Homo sapiens) (UniProt Q9UBN7); assay: Inhibition of HDAC6 in human RPMI8226 cells assessed as increase in acetylated tubulin level by immunoblot analysis relative to control; assay type: cell-based
# T2 sequence (whole entry): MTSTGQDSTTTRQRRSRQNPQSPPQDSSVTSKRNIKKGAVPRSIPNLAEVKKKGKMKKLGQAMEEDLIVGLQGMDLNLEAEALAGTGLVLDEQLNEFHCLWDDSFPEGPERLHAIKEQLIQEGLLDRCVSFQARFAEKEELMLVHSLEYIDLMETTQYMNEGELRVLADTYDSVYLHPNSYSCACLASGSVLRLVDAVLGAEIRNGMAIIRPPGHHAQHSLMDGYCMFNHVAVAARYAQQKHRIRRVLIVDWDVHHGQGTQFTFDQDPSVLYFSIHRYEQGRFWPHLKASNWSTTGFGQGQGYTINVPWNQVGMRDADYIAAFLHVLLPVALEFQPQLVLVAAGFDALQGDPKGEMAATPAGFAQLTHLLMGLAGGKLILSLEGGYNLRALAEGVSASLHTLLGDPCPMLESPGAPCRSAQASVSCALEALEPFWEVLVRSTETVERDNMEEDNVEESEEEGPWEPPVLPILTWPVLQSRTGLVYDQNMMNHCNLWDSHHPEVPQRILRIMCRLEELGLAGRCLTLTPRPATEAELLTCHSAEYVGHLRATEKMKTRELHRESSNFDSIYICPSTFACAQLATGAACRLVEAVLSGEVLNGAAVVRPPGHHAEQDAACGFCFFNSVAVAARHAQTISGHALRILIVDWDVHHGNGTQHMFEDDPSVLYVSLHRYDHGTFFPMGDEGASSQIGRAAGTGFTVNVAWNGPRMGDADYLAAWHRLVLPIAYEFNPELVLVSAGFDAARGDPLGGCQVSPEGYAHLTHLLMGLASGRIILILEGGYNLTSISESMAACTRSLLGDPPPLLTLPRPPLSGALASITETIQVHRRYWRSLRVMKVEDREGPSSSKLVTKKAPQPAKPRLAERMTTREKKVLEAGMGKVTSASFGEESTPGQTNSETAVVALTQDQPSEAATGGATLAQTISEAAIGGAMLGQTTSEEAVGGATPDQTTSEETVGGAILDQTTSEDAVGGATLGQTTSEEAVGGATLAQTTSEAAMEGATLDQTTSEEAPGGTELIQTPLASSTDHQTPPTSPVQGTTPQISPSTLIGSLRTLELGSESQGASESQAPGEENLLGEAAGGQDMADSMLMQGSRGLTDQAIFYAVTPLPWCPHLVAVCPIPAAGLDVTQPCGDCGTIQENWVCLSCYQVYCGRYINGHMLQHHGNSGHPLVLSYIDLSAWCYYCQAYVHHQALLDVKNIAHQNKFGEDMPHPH
# In short: (§1)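 Multiple myeloma cells harvested in Tris-HCl lysis buffer (pH 7.4) with protease and phosphatase inhibitors, then centrifuged 17,000 g for 30 min at 4 °C. Lysates immunoblotted with specific antibodies for acetylated α-tubulin. Signal detected by ECL on film.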
# [4] = Antiproliferative activity against human HS5 cells after 48 hrs by SRB assay; assay type: cell-based
# In short: (§2)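 Cells were exposed to test compounds at the indicated concentrations for 48 h. They were then fixed with 10% trichloroacetic acid, stained 30 min with 0.4% SRB in 1% AcOH, and washed with 1% AcOH. Bound dye was solubilized in 10 mM Tris base and OD read at 510 nm. Lines cultured in RPMI 1640 with 20% FBS and penicillin/streptomycin, 37°C, 5% CO2.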
# Histone deacetylase 4 = Histone deacetylase 4 (Homo sapiens, UniProt P56524); assay: Inhibition of recombinant human C-terminal His-tagged/N-terminal GST-tagged HDAC4 (627 to 1084 residues) expressed in insect cells using Boc-K(Ac)-AMC as substrate after 60 mins by fluorescence assay
# Histone deacetylase 9 = Histone deacetylase 9 (Homo sapiens, UniProt Q9UKV0); assay: Inhibition of HDAC9 (unknown origin)
# [5] = biological target: T3, Protein deacetylase HDAC6 (Homo sapiens, UniProt Q9UBN7); assay: Inhibition of full length recombinant human N-terminal GST-tagged HDAC6 expressed in baculovirus infected insect cells using RHK-K(Ac)-AMC as substrate after 90 mins by fluorescence assay
# T3 sequence (Q9UBN7 whole entry): T2 sequence (whole entry)
# [6] = biological target: T2, Protein deacetylase HDAC6 (Homo sapiens); assay: Inhibition of HDAC6 in human U266 cells assessed as increase in acetylated tubulin level by immunoblot analysis relative to control; assay type: cell-based; in short: as §1
# NCI-H929 = assay: Antiproliferative activity against human NCI-H929 cells after 48 hrs by SRB assay; assay type: functional; conditions: NCI-H929, 48 h; in short: as §2
# [7] = biological target: T2, Protein deacetylase HDAC6 (Homo sapiens); assay: Inhibition of HDAC6 in human NCI-H929 cells assessed as increase in acetylated tubulin level by immunoblot analysis relative to control; assay type: cell-based; in short: as §1
# Histone deacetylase 2 = Histone deacetylase 2 (Homo sapiens, UniProt Q92769); assay: Inhibition of full length recombinant human C-terminal GST-tagged HDAC2 expressed in baculovirus infected insect cells using RHK-K(Ac)-AMC as substrate after 60 mins by fluorescence assay
# Histone deacetylase 2, sequence (Q92769 whole entry): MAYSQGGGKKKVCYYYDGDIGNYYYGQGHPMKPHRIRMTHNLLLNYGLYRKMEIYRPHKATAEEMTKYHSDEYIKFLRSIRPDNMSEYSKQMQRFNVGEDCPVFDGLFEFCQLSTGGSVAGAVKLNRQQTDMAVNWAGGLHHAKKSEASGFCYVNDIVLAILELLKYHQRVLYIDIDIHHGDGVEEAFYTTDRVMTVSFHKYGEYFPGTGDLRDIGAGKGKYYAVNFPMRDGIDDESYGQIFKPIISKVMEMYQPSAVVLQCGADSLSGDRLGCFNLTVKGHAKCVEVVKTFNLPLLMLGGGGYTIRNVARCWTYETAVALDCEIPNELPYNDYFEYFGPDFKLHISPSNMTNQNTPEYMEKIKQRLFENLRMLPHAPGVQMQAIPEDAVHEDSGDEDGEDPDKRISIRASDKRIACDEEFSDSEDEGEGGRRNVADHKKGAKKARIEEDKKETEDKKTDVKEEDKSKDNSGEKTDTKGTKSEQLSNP
# Histone deacetylase 3/Nuclear receptor corepressor 2 (HDAC3/NCoR2), sequence (O15379 whole entry, the tested form may be a part): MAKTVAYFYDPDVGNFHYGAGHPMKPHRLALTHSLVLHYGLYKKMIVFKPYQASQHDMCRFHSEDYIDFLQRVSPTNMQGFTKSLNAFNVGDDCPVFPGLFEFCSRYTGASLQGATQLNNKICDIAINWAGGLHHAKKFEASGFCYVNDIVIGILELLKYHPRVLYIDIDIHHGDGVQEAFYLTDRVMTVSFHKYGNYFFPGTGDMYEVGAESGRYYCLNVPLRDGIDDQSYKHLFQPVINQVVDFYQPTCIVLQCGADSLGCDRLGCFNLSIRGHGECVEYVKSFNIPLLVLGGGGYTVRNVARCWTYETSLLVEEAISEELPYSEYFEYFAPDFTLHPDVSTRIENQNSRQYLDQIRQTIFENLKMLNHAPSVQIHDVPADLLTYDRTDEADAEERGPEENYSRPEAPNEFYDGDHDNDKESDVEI
# Histone deacetylase 3/Nuclear receptor corepressor 2 (HDAC3/NCoR2), sequence (Q9Y618 whole entry, further chain, the tested form may be a part): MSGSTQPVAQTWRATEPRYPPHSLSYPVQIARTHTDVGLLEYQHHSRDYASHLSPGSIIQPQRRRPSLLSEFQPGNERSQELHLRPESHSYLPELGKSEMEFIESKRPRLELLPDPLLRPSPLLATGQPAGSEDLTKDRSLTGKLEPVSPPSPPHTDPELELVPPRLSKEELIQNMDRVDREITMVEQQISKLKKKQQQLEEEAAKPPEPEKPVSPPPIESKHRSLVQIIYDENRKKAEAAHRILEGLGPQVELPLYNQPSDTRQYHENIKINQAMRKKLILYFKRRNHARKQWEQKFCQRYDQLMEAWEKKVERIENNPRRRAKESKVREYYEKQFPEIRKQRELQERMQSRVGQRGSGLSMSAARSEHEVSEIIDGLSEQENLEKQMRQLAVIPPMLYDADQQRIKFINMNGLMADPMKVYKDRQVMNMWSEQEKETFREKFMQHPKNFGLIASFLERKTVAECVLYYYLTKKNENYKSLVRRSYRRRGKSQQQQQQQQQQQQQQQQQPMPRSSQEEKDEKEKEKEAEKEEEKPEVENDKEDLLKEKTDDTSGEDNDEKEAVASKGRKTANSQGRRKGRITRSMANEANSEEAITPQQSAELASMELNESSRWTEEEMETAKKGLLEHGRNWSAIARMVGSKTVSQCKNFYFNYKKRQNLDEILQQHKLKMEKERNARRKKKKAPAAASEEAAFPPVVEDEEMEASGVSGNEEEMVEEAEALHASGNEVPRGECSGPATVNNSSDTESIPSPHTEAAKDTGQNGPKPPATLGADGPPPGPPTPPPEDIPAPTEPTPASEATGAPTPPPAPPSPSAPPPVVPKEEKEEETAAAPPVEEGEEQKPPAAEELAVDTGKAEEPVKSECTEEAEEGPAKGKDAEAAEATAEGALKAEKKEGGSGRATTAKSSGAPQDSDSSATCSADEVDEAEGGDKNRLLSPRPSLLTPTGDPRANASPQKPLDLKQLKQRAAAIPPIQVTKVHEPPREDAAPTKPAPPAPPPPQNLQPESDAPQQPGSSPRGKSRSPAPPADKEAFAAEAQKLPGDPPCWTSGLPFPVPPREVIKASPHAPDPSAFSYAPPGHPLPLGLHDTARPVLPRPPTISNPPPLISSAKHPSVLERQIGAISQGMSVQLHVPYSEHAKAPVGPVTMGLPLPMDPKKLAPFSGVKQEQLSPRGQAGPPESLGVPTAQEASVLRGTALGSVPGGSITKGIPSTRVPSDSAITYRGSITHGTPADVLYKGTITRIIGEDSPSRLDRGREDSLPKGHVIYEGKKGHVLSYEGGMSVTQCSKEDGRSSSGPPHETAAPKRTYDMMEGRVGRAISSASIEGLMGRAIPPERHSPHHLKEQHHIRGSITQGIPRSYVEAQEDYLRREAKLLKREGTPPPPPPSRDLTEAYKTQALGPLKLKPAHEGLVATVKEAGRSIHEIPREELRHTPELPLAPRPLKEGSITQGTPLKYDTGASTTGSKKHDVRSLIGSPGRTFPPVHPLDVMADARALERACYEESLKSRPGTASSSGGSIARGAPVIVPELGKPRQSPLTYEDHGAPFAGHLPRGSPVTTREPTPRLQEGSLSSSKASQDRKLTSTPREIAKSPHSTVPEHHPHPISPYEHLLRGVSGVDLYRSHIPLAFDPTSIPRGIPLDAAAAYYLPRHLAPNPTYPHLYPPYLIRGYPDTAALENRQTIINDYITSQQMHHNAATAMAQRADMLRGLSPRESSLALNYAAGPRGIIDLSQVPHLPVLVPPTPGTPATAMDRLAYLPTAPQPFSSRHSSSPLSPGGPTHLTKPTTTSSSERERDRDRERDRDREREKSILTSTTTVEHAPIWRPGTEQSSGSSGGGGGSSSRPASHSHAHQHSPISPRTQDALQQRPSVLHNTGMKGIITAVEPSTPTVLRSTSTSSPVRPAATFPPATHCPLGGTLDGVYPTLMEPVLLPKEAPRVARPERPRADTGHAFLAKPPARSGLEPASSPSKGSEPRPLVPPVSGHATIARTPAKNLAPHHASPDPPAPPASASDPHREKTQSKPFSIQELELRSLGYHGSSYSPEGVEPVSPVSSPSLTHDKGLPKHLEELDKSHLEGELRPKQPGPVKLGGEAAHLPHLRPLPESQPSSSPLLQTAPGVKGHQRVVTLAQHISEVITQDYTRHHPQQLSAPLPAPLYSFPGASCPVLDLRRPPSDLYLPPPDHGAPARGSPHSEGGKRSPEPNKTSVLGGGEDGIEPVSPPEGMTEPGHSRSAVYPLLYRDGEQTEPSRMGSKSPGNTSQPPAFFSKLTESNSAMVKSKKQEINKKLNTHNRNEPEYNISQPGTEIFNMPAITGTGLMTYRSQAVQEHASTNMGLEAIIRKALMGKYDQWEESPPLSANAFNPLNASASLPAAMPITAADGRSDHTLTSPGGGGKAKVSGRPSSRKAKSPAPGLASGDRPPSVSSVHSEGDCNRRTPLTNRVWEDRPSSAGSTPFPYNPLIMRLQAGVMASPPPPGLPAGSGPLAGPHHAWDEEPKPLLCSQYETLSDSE
# Histone deacetylase 9, sequence (Q9UKV0 whole entry): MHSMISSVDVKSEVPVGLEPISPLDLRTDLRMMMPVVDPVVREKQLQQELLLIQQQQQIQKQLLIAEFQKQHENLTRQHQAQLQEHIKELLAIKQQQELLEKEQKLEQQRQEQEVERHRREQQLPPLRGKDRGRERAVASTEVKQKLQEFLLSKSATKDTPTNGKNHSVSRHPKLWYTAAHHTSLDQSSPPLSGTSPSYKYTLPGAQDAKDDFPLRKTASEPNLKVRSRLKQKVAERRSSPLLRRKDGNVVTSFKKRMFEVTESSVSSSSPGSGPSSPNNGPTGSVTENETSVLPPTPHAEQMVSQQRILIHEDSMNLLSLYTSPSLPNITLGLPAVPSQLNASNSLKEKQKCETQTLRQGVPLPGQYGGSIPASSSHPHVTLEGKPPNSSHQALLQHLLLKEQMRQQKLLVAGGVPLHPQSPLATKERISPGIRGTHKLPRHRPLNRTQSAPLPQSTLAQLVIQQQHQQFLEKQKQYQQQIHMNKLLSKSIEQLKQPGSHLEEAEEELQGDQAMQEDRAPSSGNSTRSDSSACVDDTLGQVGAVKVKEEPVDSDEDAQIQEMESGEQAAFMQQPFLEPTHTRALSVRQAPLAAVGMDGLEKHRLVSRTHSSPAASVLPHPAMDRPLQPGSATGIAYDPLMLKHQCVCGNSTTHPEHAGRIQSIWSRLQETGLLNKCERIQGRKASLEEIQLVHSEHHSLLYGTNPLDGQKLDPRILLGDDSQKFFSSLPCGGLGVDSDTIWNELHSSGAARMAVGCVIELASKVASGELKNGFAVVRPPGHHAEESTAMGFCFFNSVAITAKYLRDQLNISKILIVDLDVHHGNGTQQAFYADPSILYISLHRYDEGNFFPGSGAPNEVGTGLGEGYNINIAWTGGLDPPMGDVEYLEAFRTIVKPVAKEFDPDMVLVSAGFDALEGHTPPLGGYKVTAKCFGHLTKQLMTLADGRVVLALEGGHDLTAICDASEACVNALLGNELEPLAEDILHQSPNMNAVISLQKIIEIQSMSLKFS
IC50 [1],IC50 [2],inhibition [3],IC50 (Histone deacetylase 4),IC50 (Histone deacetylase 9),IC50 [5],inhibition [6],GI50 (NCI-H929),inhibition [7],IC50 (Histone deacetylase 2),Structure (SMILES),GI50 at 48 h [4]
5.48 µM,> 20 µM,Dose-dependent effect,4.82 µM,1.92 µM,0.000795 µM,Dose-dependent effect,6.2 µM,Dose-dependent effect,8.61 µM,O=C(NO)c1ccc(CNc2cccc3ncccc23)cc1,> 100 µM
7.75 µM,> 20 µM,Dose-dependent effect,4.44 µM,1.53 µM,0.000291 µM,Dose-dependent effect,9.14 µM,Dose-dependent effect,12.5 µM,O=C(NO)c1ccc(CNc2cccc3cccnc23)cc1,> 100 µM
